Drawing on ChEMBL document CHEMBL1122376, “Pyrazolo[3,4-d]pyrimidine ribonucleosides as anticoccidials. 3. Synthesis and activity of some nucleosides of 4-[(arylalkenyl)thio]pyrazolo[3,4-d]pyrimidines” (1983), this text covers Activity and MIC for 20 compounds.

Molecules are shown by their SMILES. Converted amounts (≈) assume the structure as drawn. Bounds are passed on as bounds.

What all share (format): functional
The subject of assay [1] is Eimeria tenella. The assay is described as follows: In vivo anti-coccidial activity expressed as number of the chicks cleared of Eimeria tenella lesions out of a group of five, at 200 ppm in the diet. The procedure, abridged: (§1)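 Week-old chicks, given compound in the diet. E. tenella (Weybridge strain) infection given together with E. acervulina (Ongar strain).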
For assay [2], the system named is Eimeria tenella. As to the kind of experiment: In vitro inhibitory activity against Eimeria tenella in embryonic chick liver cells. The procedure, abridged:
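E. tenella, Weybridge strain, grown in vitro in embryonic chick liver cells.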

Assay [3] has as its system Eimeria tenella. As to the kind of experiment: In vivo anti-coccidial activity expressed as number of the chicks cleared of Eimeria tenella lesions out of a group of five, at 25 ppm in the diet. The procedure, abridged: as §1
The subject of assay [4] is Eimeria tenella. As to the kind of experiment: In vivo anti-coccidial activity expressed as number of the chicks cleared of Eimeria tenella lesions out of a group of five, at 50 ppm in the diet. The procedure, abridged:
as §1

For assay [5], the system named is Eimeria tenella. The assay is described as follows: In vivo anti-coccidial activity expressed as number of the chicks cleared of Eimeria tenella lesions out of a group of five, at 400 ppm in the diet. The procedure, abridged:
as §1

Assay [6] has as its system Eimeria tenella. The assay is described as follows: In vivo anti-coccidial activity expressed as number of the chicks cleared of Eimeria tenella lesions out of a group of five, at 100 ppm in the diet. The procedure, abridged: as §1
For assay [7], the system named is Eimeria tenella. As to the kind of experiment: In vivo anti-coccidial activity expressed as number of the chicks cleared of Eimeria tenella lesions out of a group of five, at 300 ppm in the diet. An outline of the steps: as §1
Assay [8] concerns Eimeria tenella. As to the kind of experiment: In vivo anti-coccidial activity expressed as number of the chicks cleared of Eimeria tenella lesions out of a group of five, at 200 ppm in the diet;one chick out of 5 died and contained lesions due to the parasite.
The test system of assay [9] is Eimeria tenella. As to the kind of experiment: In vivo anti-coccidial activity expressed as number of the chicks cleared of Eimeria tenella lesions out of a group of five, at 25 ppm in the diet;At 12.5 ppm, no chicks were cleared. An outline of the steps:
as §1

Assay [10] concerns Eimeria tenella. The assay is described as follows: In vivo anti-coccidial activity expressed as number of the chicks cleared of Eimeria tenella lesions out of a group of five, at 12.5 ppm in the diet. An outline of the steps: as §1
Assay [11] deals with Eimeria tenella. The assay is described as follows: In vivo anti-coccidial activity expressed as number of the chicks cleared of Eimeria tenella lesions out of a group of five, at 25 ppm in the diet;At 12.5 p.p.m. no chicks were cleared. An outline of the steps: as §1
Assay [12] deals with Eimeria tenella. As to the kind of experiment: In vivo anti-coccidial activity expressed as number of the chicks cleared of Eimeria tenella lesions out of a group of five, at 200 ppm in the diet;one chick out of a group of 5 died and contained lesions due to the parasite.

In general, MIC refers to the lowest concentration found to suppress growth. Low readings indicate a more susceptible organism, high ones a less susceptible organism.

Regarding `CC(=O)OC[C@H]1O[C@@H](n2ncc3c(SC/C=C/c4ccccc4)ncnc32)[C@H](OC(C)=O)[C@@H]1OC(C)=O`, the Activity in the assay on Eimeria tenella [1] is reported as 5; in the assay with Eimeria tenella [3], 1; in the assay with Eimeria tenella [4], 5. Also, the MIC against Eimeria tenella [2] stood at 1.25 µg/mL (≈ 2.37 µM).
In the case of `OC[C@H]1OC(n2ncc3c(SC/C=C/c4ccc(Cl)c(Cl)c4)ncnc32)[C@H](O)[C@@H]1O` (stereo partly drawn), in the assay with Eimeria tenella [1], the Activity was determined as 2. Moreover, the MIC in the assay with Eimeria tenella [2] was determined as 0.31 µg/mL (≈ 0.66 µM).
With `OC[C@H]1OC(n2ncc3c(SC/C=C/c4cccc(O)c4)ncnc32)[C@H](O)[C@@H]1O` (stereo partly drawn), the Activity with Eimeria tenella [5] is 0. Besides, the MIC with Eimeria tenella [2] stood at 20 µg/mL (≈ 48 µM).
As to `C/C=C/CSc1ncnc2c1cnn2C1O[C@H](CO)[C@@H](O)[C@H]1O` (stereo partly drawn), the Activity with Eimeria tenella [6] came out at 4; with Eimeria tenella [1], 5; with Eimeria tenella [3], 0; with Eimeria tenella [4] it was 0. Besides, it took 0.019 µg/mL (≈ 0.0561 µM) to inhibit growth against Eimeria tenella [2] (MIC).
In the case of `OC[C@H]1OC(n2ncc3c(S)ncnc32)[C@H](O)[C@@H]1O` (stereo partly drawn), the Activity with Eimeria tenella [1] amounted to 2. Also, the lowest concentration to inhibit growth in the assay with Eimeria tenella [2] (MIC) was 0.31 µg/mL (≈ 1.09 µM).
In the assay with Eimeria tenella [7], `COc1ccccc1/C=C/CSc1ncnc2c1cnn2C1O[C@H](CO)[C@@H](O)[C@H]1O` (stereo partly drawn) gave an Activity of 1. In addition, the MIC with Eimeria tenella [2] worked out at 1.25 µg/mL (≈ 2.9 µM).
Regarding `OC[C@H]1OC(n2ncc3c(SC/C=C/c4cccc(C(F)(F)F)c4)ncnc32)[C@H](O)[C@@H]1O` (stereo partly drawn), the Activity in the assay on Eimeria tenella [8] is listed as 1. Also, the lowest concentration to inhibit growth against Eimeria tenella [2] (MIC) was 5 µg/mL (≈ 10.7 µM).
Regarding `COc1cc(/C=C/CSc2ncnc3c2cnn3C2O[C@H](CO)[C@@H](O)[C@H]2O)cc(OC)c1OC` (stereo partly drawn), the Activity in the assay on Eimeria tenella [6] worked out at 2; in the assay with Eimeria tenella [5], 5; in the assay on Eimeria tenella [1], 5. Further, 0.31 µg/mL (≈ 0.632 µM) was the least that counted as inhibitory against Eimeria tenella [2] (MIC).
With `C=CCSc1ncnc2c1cnn2C1O[C@H](CO)[C@@H](O)[C@H]1O` (stereo partly drawn), the Activity is recorded as 5 with Eimeria tenella [6], 5 with Eimeria tenella [1], 1 in the assay with Eimeria tenella [3] and 2 in the assay on Eimeria tenella [4]. In addition, in the assay with Eimeria tenella [2], 0.019 µg/mL (≈ 0.0586 µM) was the least that counted as inhibitory (MIC).
For `OC[C@H]1OC(n2ncc3c(SC/C=C/C=C/c4ccccc4)ncnc32)[C@H](O)[C@@H]1O` (stereo partly drawn), the Activity with Eimeria tenella [1] is recorded as 5; with Eimeria tenella [3], 1; in the assay on Eimeria tenella [4] it was 5. In the assay on Eimeria tenella [2], this compound returned an MIC of 0.019 µg/mL (≈ 0.0445 µM).
In the case of `OC[C@H]1OC(n2ncc3c(SC/C=C\c4ccccc4)ncnc32)[C@H](O)[C@@H]1O` (stereo partly drawn), the Activity in the assay on Eimeria tenella [6], in the assay on Eimeria tenella [9] and with Eimeria tenella [4] was 0 each time. In addition, the MIC against Eimeria tenella [2] is over 20 µg/mL.
Turning to `O=P(O)(O)OC[C@H]1OC(n2ncc3c(SC/C=C/c4ccccc4)ncnc32)[C@H](O)[C@@H]1O` (stereo partly drawn), the Activity was found to be 5 in the assay with Eimeria tenella [6]; 5 in the assay with Eimeria tenella [1]; 5 with Eimeria tenella [3]; 0 with Eimeria tenella [10]; 5 with Eimeria tenella [4]. The compound also gave a minimal inhibitory concentration (MIC) against Eimeria tenella [2] of 0.012 µg/mL (≈ 0.025 µM).
Regarding `COc1ccc(/C=C/CSc2ncnc3c2cnn3C2O[C@H](CO)[C@@H](O)[C@H]2O)cc1` (stereo partly drawn), the Activity in the assay on Eimeria tenella [7] is 2. The compound further yielded an MIC in the assay on Eimeria tenella [2] of 1.25 µg/mL (≈ 2.9 µM).
For `OC[C@H]1OC(n2ncc3c(SCC#Cc4ccccc4)ncnc32)[C@H](O)[C@@H]1O` (stereo partly drawn), the Activity with Eimeria tenella [6] was 2; in the assay with Eimeria tenella [1], 5; with Eimeria tenella [3], 1; with Eimeria tenella [4], 0. This compound yielded an MIC in the assay on Eimeria tenella [2] of 0.019 µg/mL (≈ 0.0477 µM).
`OC[C@H]1OC(n2ncc3c(SC/C=C/c4ccc(Cl)cc4)ncnc32)[C@H](O)[C@@H]1O` (stereo partly drawn): the Activity with Eimeria tenella [6] is listed as 5; in the assay on Eimeria tenella [1] it was 5; in the assay with Eimeria tenella [3], 0; with Eimeria tenella [4], 0. For the same compound, in the assay on Eimeria tenella [2], the MIC turned out to be 0.31 µg/mL (≈ 0.713 µM).
Turning to `OC[C@H]1OC(n2ncc3c(SC/C=C/c4ccccc4)ncnc32)[C@H](O)[C@@H]1O` (stereo partly drawn), the Activity in the assay on Eimeria tenella [6], in the assay with Eimeria tenella [11], in the assay with Eimeria tenella [1] and in the assay with Eimeria tenella [4] was 5 in each case. The MIC against Eimeria tenella [2] amounted to 0.078 µg/mL (≈ 0.195 µM).
Turning to `OC[C@H]1OC(n2ncc3c(SC/C=C/c4cccc(Br)c4)ncnc32)[C@H](O)[C@@H]1O` (stereo partly drawn), the Activity is listed as 5 in the assay with Eimeria tenella [6], 5 with Eimeria tenella [1], 1 in the assay with Eimeria tenella [3] and 4 with Eimeria tenella [4]. Also, the minimal inhibitory concentration (MIC) with Eimeria tenella [2] came out at 5 µg/mL (≈ 10.4 µM).
`Cc1ccc(/C=C/CSc2ncnc3c2cnn3C2O[C@H](CO)[C@@H](O)[C@H]2O)cc1` (stereo partly drawn) returned an Activity with Eimeria tenella [12] of 0. Besides, in the assay with Eimeria tenella [2], 5 µg/mL (≈ 12.1 µM) was the least that counted as inhibitory (MIC).
Regarding `OC[C@H]1OC(n2ncc3c(SC/C=C/c4ccc(OCc5ccccc5)cc4)ncnc32)[C@H](O)[C@@H]1O` (stereo partly drawn), the Activity was determined as 2 in the assay on Eimeria tenella [6], 5 in the assay on Eimeria tenella [1], 1 with Eimeria tenella [3] and 0 in the assay on Eimeria tenella [4]. In the assay with Eimeria tenella [2], this compound showed an MIC of 1.25 µg/mL (≈ 2.47 µM).
Take `OC[C@H]1OC(n2ncc3c(SC/C=C/c4ccc(Cl)cc4Cl)ncnc32)[C@H](O)[C@@H]1O` (stereo partly drawn): in the assay on Eimeria tenella [1], the Activity was determined as 2. In the assay on Eimeria tenella [2], this compound displayed an MIC of 1.25 µg/mL (≈ 2.66 µM).
